Test results from ChEMBL document CHEMBL3286267, “Discovery of MK-4409, a Novel Oxazole FAAH Inhibitor for the Treatment of Inflammatory and Neuropathic Pain” (ACS Med Chem Lett, 2014).
≈ marks a conversion by molar mass, not a printed value.

What was measured:
[1] = molecular target: Voltage-gated inwardly rectifying potassium channel KCNH2 (Homo sapiens, UniProt Q12809); experiment: Displacement of [35S]MK-499 from human ERG
How it was run: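 hERG K+ channel binding assay measuring displacement of the radiolabelled channel blocker [35S]MK-499. Values are averages of at least three duplicates.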

[2] = molecular target: T1, Fatty-acid amide hydrolase 1 (Rattus norvegicus, UniProt P97612); experiment: Inhibition of rat FAAH lysate using AMCAA as substrate by fluorescence assay
T1 sequence (P97612 whole entry): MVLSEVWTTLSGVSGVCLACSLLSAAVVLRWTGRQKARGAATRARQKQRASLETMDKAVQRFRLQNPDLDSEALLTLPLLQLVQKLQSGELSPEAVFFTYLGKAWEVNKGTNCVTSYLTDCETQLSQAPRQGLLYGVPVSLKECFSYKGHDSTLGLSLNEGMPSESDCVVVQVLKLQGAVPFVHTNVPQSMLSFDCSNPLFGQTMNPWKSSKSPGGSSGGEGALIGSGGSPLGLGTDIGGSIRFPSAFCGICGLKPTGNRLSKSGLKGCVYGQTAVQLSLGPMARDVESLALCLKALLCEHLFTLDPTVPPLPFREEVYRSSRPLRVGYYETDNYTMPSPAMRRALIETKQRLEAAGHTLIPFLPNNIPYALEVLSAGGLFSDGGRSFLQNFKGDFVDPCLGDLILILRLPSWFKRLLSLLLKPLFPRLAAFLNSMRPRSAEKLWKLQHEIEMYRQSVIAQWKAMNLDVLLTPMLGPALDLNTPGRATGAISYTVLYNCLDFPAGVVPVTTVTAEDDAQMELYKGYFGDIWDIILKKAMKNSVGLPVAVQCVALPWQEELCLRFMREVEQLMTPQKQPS
How it was run: (§1)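 In vitro assays, with values reported as the average of at least three duplicates.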

[3] = Inhibition of human vesicular monoamine transporter; how it was run: as §1
Rattus norvegicus [4] = experiment: Analgesic activity in Sprague-Dawley rat complete Freund's adjuvant-induced inflammatory pain model assessed as reversal of mechanical allodynia at 10 mg/kg, po single dose measured after 3 hrs; format: functional
How it was run: (§2)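 Inflammatory pain induced in rats by intraplantar injection of complete Freund's adjuvant into the hind paw. Mechanical allodynia was assessed at 1 and 3 h after a single oral dose. For each rat, percent reversal = (postdose – predose)/(preinjury – predose), averaged over n = 6.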

Rattus norvegicus [5] = experiment: Analgesic activity in Sprague-Dawley rat complete Freund's adjuvant-induced inflammatory pain model assessed as reversal of mechanical allodynia at 10 mg/kg, po single dose measured after 1 hr; format: functional; how it was run: as §2
[6] = Clearance in rat at 1 mg/kg, iv and 1 to 2 mg/kg, po; format: ADME, organism-based; conditions: in vivo
How it was run: (§3)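 Rat PK given 1 mg/kg iv in DMSO/PEG400/H2O 20/60/20 and 2 mg/kg po in either Imwitor/Tween 1/1 or PEG400/Tween80/H2O 40/10/50. Half-life, clearance, volume of distribution, dose-normalized AUC (AUCN) and oral bioavailability were derived.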

Rattus norvegicus [7] = experiment: Dose normalized AUC in rat at 1 mg/kg, iv and 1 to 2 mg/kg, po; format: ADME, organism-based; conditions: in vivo; how it was run: as §3
[8] = Bioavailability in rat at 1 mg/kg, iv and 1 to 2 mg/kg, po; format: ADME, organism-based; conditions: in vivo; how it was run: as §3
[9] = Volume of distribution at steady state in rat at 1 mg/kg, iv and 1 to 2 mg/kg, po; format: ADME, organism-based; conditions: in vivo, read-out: Vdss; how it was run: as §3
[10] = Half life in rat at 1 mg/kg, iv and 1 to 2 mg/kg, po; format: ADME, organism-based; conditions: in vivo; how it was run: as §3
[11] = Solubility in fasted state simulated intestinal fluid; format: ADME
[12] = Volume of distribution at steady state in rat at 1 mg/kg, iv and 2 mg/kg, po; format: ADME, organism-based; conditions: in vivo, read-out: Vdss; how it was run: as §3
[13] = molecular target: T2, Fatty-acid amide hydrolase 1 (Homo sapiens, UniProt O00519); experiment: Inhibition of human FAAH lysate using AMCAA as substrate by fluorescence assay; how it was run: as §1
T2 sequence (O00519 whole entry): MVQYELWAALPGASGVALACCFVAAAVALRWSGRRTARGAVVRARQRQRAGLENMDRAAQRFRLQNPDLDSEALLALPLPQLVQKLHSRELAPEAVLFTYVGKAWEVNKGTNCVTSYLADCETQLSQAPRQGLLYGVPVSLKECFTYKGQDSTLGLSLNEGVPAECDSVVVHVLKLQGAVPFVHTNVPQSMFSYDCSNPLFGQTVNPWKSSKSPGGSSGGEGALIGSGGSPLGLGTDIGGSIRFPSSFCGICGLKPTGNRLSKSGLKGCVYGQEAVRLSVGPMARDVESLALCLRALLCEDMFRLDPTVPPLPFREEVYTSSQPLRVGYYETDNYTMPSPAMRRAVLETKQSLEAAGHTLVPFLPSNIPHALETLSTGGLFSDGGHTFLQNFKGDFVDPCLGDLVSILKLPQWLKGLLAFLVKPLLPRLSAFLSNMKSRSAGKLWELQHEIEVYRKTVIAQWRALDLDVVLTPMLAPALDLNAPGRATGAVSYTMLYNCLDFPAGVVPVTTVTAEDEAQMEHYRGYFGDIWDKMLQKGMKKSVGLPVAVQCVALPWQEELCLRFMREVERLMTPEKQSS

[14] = Half life in rat at 1 mg/kg, iv and 2 mg/kg, po; format: ADME, organism-based; conditions: in vivo; how it was run: as §3
[15] = Bioavailability in rat at 1 mg/kg, iv and 2 mg/kg, po; format: ADME, organism-based; conditions: in vivo; how it was run: as §3
Rattus norvegicus [16] = experiment: Analgesic activity in Sprague-Dawley rat complete Freund's adjuvant-induced inflammatory pain model assessed as reversal of mechanical allodynia at 30 mg/kg, po single dose measured after 3 hrs; format: functional; how it was run: as §2
[17] = Clearance in rat at 1 mg/kg, iv and 2 mg/kg, po; format: ADME, organism-based; conditions: in vivo; how it was run: as §3
Rattus norvegicus [18] = experiment: Analgesic activity in Sprague-Dawley rat complete Freund's adjuvant-induced inflammatory pain model assessed as reversal of mechanical allodynia at 30 mg/kg, po single dose measured after 1 hr; format: functional; how it was run: as §2
Rattus norvegicus [19] = experiment: Dose normalized AUC in rat at 1 mg/kg, iv and 2 mg/kg, po; format: ADME, organism-based; conditions: in vivo; how it was run: as §3

Voltage-gated inwardly rectifying potassium channel KCNH2, sequence (Q12809 whole entry): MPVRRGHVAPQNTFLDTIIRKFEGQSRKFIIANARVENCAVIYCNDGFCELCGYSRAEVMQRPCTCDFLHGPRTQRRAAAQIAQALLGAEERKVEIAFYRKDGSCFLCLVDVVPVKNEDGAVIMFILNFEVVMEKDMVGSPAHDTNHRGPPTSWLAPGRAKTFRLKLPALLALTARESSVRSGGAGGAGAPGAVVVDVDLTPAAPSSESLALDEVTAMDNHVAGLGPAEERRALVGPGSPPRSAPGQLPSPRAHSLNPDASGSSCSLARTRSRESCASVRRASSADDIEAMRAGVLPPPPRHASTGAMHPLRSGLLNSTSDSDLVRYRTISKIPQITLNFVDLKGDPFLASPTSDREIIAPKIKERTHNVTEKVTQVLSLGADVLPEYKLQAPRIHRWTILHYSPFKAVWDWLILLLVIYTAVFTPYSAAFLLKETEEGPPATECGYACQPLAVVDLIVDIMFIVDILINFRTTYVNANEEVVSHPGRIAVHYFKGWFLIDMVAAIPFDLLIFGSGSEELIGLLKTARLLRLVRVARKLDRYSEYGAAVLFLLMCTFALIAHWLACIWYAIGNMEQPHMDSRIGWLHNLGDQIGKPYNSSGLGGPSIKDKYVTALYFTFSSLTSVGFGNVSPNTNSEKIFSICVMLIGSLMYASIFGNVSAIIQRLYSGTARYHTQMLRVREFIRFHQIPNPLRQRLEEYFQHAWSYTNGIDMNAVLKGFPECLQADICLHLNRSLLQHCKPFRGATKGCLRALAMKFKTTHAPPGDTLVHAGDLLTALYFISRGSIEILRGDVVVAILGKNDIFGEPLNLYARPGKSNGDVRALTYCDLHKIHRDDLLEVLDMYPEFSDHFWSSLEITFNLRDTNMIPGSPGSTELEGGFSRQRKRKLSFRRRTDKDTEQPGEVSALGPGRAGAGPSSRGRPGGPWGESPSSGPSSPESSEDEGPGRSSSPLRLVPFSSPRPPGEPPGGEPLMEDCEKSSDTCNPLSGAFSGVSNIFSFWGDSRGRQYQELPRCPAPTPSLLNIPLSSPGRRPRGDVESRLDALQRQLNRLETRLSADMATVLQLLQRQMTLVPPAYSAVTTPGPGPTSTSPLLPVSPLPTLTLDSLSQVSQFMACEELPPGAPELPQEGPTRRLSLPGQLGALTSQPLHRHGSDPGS

SMILES | IC50 [2] [nM] | EC50 [3] [nM] | solubility [11] [µg/mL] | IC50 [13] [nM] | Ki [1] [nM] | also measured
CS(=O)(=O)c1ccc(-c2nc(-c3ccc(F)cc3)oc2Sc2ccc(Cl)cn2)cc1 | 21 | 14000 | – | – | 2500 | Activity (Rattus norvegicus [4]): 44%; Activity (Rattus norvegicus [5]): 46%
CS(=O)(=O)c1ccc(-c2nn(-c3ccc(F)cc3)cc2Sc2ccc(Cl)cc2)cc1 | 6 | 363 | 3 (≈ 6.54 µM) | – | 637 | clearance [6]: 34 mL/min/kg; AUC/dose (Rattus norvegicus [7]): 1.06 µM·kg·h/mg; bioavailability [8]: 100%; Vd [9]: 8.4 L/kg; half-life [10]: 1.79 h
CS(=O)(=O)c1ccc(-c2nc(-c3ccccc3)oc2Sc2ccc(Cl)cc2)cc1 | 6 | – | – | 13 | 28500 | –

The next lines start with results.

IC50 [2] [nM] | EC50 [3] [nM] | solubility [11] [µg/mL] | IC50 [13] [nM] | SMILES | Ki [1] [nM] | also measured
4.8 | 137 | 27 (≈ 62.5 µM) | 13 | Clc1ccc(Sc2cn(-c3cccnc3)nc2-c2ccc(-c3ncon3)cc2)cc1 | 5210 | Vd [12]: 7.8 L/kg; half-life [14]: 2.57 h; bioavailability [15]: 35%; Activity (Rattus norvegicus [16]): 62%; clearance [17]: 34 mL/min/kg; Activity (Rattus norvegicus [18]): 49%; AUC/dose (Rattus norvegicus [19]): 0.39 µM·kg·h/mg
125 | – | – | 119 | Clc1ccc(Sc2c[nH]nc2-c2ccc3c(c2)OCCO3)cc1 | 1540 | –
